High-throughput results deposited in PubChem BioAssay by several laboratories.
Rows were chosen to be rich in hits. Some 2% of all compounds tested hit in one or more screens of this group.
PABP FP inh = PABP poly(A) RNA binding inhibitors, primary screen, biochemical, fluorescence polarization, uHTS; inhibition, % at 35 µM; actives 1% (n = 290,000); AID 2014, 2009;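 note: calls also rest on retests at 20 µM and on dose response follow-up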
HCV core dimer = inhibitors of HCV core protein dimerization, primary screen, biochemical, TR-FRET, high-throughput | TR-FRET GST/Flag-core106 dimerization, 1536-well | actives 0.33% (n = 300,000) | inhibition, % at 5 µM;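 active = inhibition above the mean of all tested compounds plus 3 SD, set per screening campaign, cut at about 45% in these data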
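Assay system: GST-tagged and Flag-tagged HCV core protein residues 1-106 / Times: compound-protein-antibody incubation 4 h at 22.5 °C / Signal: time-resolved FRET, ex 340 nm, em 617 and 671 nm / Evaluation: % inhibition based on acceptor/donor emission ratio / Benchmarks: wells lacking GST-core106 and wells with excess unlabelled core106 / Repeats: singlicate, one well per compound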
PABP1 MLLE inh = inhibitors of PABP1 MLLE–PAM2 peptide binding, primary screen, biochemical, fluorescence polarization, FITC-PAM2, GST-MLLE; inhibition, % at 20 µM; AID 588489, 2011; actives 0.36% (n = 360,000); in the data active = inhibition above about 35%, passing the limit was not always enough;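 note: plate controls were DMSO wells with GST-MLLE for no effect and wells lacking GST-MLLE protein for full effect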
HCV NS3 hel inh = inhibitors of HCV NS3 helicase, primary screen, biochemical, Cy5 molecular beacon fluorescence | AID 1800, 2009 | inhibition, % at 10.9 µM | actives 0.56% (n = 290,000) | Hepatitis C virus NS3 helicase | NS3 helicase DNA unwinding;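 active = inhibition above the mean of all tested compounds plus 3 SD, set per campaign, cut at about 35% in these data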;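 note: 0% = DMSO wells and 100% = thioflavine S control wells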
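Measured by: Cy5 fluorescence, 0 and 60 min reads / Assay system: NS3 helicase fragment of HCV / Control set: low DMSO, high thioflavine S at 110 µM / Times: 1 h reaction at 25 °C, ATP-initiated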
eIF4H FP inh = human eIF4H binding inhibitors, primary screen, translation initiation inhibitor project, biochemical, uHTS, fluorescence polarization | eIF4H fluorescence polarization binding assay | Eukaryotic translation initiation factor 4H (Homo sapiens), Q15056 | inhibition, % at 35 µM | AID 2012, 2009 | actives 0.94% (n = 290,000);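 note: calls also rest on retests at 20 µM and on dose response follow-up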
DNA FID counter = compounds displacing fluorescent DNA intercalator, primary screen, artefact control for HCV NS3 helicase inhibitor project, biochemical, FID fluorescence. DNA fluorescent intercalator displacement. inhibition, % at 7.9 µM. actives 0.17% (n = 290,000); in the data active = inhibition above about 37%;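 note: 0% = vehicle and 100% = reference compound; higher means more ethidium bromide displaced from hairpin DNA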
Numbers without * were called inactive; ! = not confirmed by another sample. Unless noted, the rule behind the calls is not given here.

`CCOC(=O)C1=C(N)n2c(s/c(=C\c3ccco3)c2=O)=C(C(=O)OCC)C1c1ccco1` (centres undefined) gave PABP FP inh 85.6*, HCV core dimer 11.8, PABP1 MLLE inh -4.3, HCV NS3 hel inh 34.8, eIF4H FP inh 96.6* and DNA FID counter -8.8.
Screening O=C(Cc1cccs1)N[C@@H]1c2ccccc2CC[C@@H]1OCc1ccccc1 returned PABP1 MLLE inh -4.7.
For COC(=O)c1ccccc1NC(=O)CNc1cc(OC)c(OC)cc1C the results were PABP FP inh 16.6, HCV core dimer -4.2, PABP1 MLLE inh 0.9, HCV NS3 hel inh -3.1, eIF4H FP inh 8.3 and DNA FID counter -10.4.
`CCCCCC#CCC#CCC#CCC#CCCCC(=O)O` gave PABP FP inh 9.9, HCV core dimer 53.8*, HCV NS3 hel inh 3.5, eIF4H FP inh 84.8* and DNA FID counter -31.1.
Screening COn1c2c(c3c4nonc4ccc31)CCCC2 returned PABP FP inh 63.0*, HCV core dimer -9.4, PABP1 MLLE inh 24.1, HCV NS3 hel inh -2.1, eIF4H FP inh 25.8 and DNA FID counter 0.2.
Screening NS(=O)(=O)c1ccc(CNC(=O)/C=C/c2ccco2)cc1 returned PABP FP inh 25.7, HCV core dimer 8.5, PABP1 MLLE inh -2.7, HCV NS3 hel inh 28.0, eIF4H FP inh 79.1* and DNA FID counter -12.3.
`Cc1csc(NC(=O)/C=C/c2ccco2)n1` gave PABP FP inh active, HCV core dimer -2.9, PABP1 MLLE inh -6.5, HCV NS3 hel inh 8.3, eIF4H FP inh 81.8 and DNA FID counter -4.1.
Screening c1cnc(N2CCN(Cc3ccc4c(c3)OCO4)CC2)nc1 returned PABP FP inh 62.0*!, HCV core dimer -7.4, PABP1 MLLE inh 1.9, HCV NS3 hel inh -5.0, eIF4H FP inh 50.9*! and DNA FID counter -0.8.
C=CCC1(CC=C)CCCN1Cc1nc(COc2ccccc2)no1 was read as PABP FP inh 5.7, HCV core dimer -1.3, PABP1 MLLE inh -30.6, HCV NS3 hel inh -12.3, eIF4H FP inh 59.3* and DNA FID counter -7.4.
COc1ccc(NC(=O)c2ccco2)cn1 was read as PABP FP inh inconclusive, HCV core dimer 11.2, PABP1 MLLE inh 51.9*, HCV NS3 hel inh -0.4, eIF4H FP inh inconclusive and DNA FID counter 0.6.
Screening Cc1ccc(OC(=O)COc2ccccc2)c(-n2nc3ccccc3n2)c1 returned PABP FP inh -4.7, HCV core dimer -2.6, PABP1 MLLE inh -4.7, HCV NS3 hel inh -1.1, eIF4H FP inh -5.2 and DNA FID counter 0.9.
`C=CCOc1ccccc1/C=c1\sc2nc(=O)c(C)nn2c1=O` gave PABP FP inh -3.4, HCV core dimer 15.8, PABP1 MLLE inh 16.4, HCV NS3 hel inh 16.9, eIF4H FP inh 69.1* and DNA FID counter -26.8.
COC(=O)C1=C(C)NC(=O)C1(NS(=O)(=O)c1ccc(C)cc1)C(F)(F)F (centres undefined) was read as PABP FP inh 8.5*, HCV core dimer 1.1, PABP1 MLLE inh 10.8, HCV NS3 hel inh 0.2, eIF4H FP inh 58.9 and DNA FID counter -2.4.
COCCCn1c(=NC(C)=O)c(C#N)cc2c(=O)n3cccc(C)c3nc21 was read as PABP FP inh 55.3*, HCV core dimer 16.4, PABP1 MLLE inh 3.1, HCV NS3 hel inh -2.5, eIF4H FP inh 106.8* and DNA FID counter -3.4.
For CCn1c(SCC(=O)Nc2ccc3c(c2)c2ccccc2n3CC)nnc1-c1ccco1 the results were PABP FP inh -1.5, HCV core dimer 65.3*, PABP1 MLLE inh -10.2, HCV NS3 hel inh 24.4, eIF4H FP inh -1.5 and DNA FID counter -29.1.
O=C(NCCc1ccccc1)c1ccc2c(=O)[nH]c3c(C(=O)NCC4CCCO4)sc(=S)n3c2c1 (centres undefined) was read as PABP FP inh 51.7, HCV core dimer 10.3, PABP1 MLLE inh -4.0, HCV NS3 hel inh -35.1, eIF4H FP inh 11.5 and DNA FID counter 48.7*.
CCN1C/C(=C/c2sccc2C)c2nc3ccccc3c(C(=O)O)c2C1 was read as PABP FP inh 82.7*, HCV core dimer -3.0, PABP1 MLLE inh 16.8, HCV NS3 hel inh -44.6, eIF4H FP inh 71.9* and DNA FID counter 3.6.
Cc1ccc(/C=N/NC(=O)c2nnn(-c3nonc3N)c2CSc2ccc(Cl)cc2)o1 was read as PABP FP inh 3.3, HCV core dimer 4.8, PABP1 MLLE inh 9.4, HCV NS3 hel inh 5.5, eIF4H FP inh -7.8 and DNA FID counter -11.0.
O=C(O)c1cccc(-n2cccc2/C=C2/NC(=O)N(c3cccc(Cl)c3)C2=O)c1 was read as PABP FP inh 81.0*, HCV core dimer -4.7, PABP1 MLLE inh -66.7, HCV NS3 hel inh 32.0, eIF4H FP inh 96.6* and DNA FID counter -27.8.
Screening O=C(c1ccc2c(c1)CCC2)N1CCN(Cc2ccccc2)CC1 returned PABP1 MLLE inh 12.3.
For COc1cccc(-c2cccc3c2NC(=O)C3(C)Cc2cccc(F)c2)c1 (centres undefined) the results were PABP1 MLLE inh -1.8.
For Cn1c(=O)c(C(=O)COC(=O)c2cc(C3CC3)nc3ccccc23)c(N)n(Cc2ccccc2)c1=O the results were PABP FP inh -2.5, HCV core dimer -4.1, HCV NS3 hel inh -7.7, eIF4H FP inh -5.5 and DNA FID counter -10.0.
For Cc1ccccc1NC(=O)Nc1nc(C2CCC(=O)N2)cs1 (centres undefined) the results were PABP1 MLLE inh -7.8.
Screening Cc1cccc(S(=O)(=O)c2c(N)n(/N=C/c3ccco3)c3nc4ccccc4nc23)c1 returned PABP FP inh 32.4, HCV core dimer 20.4, PABP1 MLLE inh -19.6, HCV NS3 hel inh 23.7, eIF4H FP inh 19.5 and DNA FID counter -9.3.
Screening O=C(CN1CCCC1)Nc1sc2c(c1C(=O)Nc1ccc(Br)cc1)CCC2 returned PABP FP inh -1.5, HCV core dimer -0.2, PABP1 MLLE inh -2.3, HCV NS3 hel inh -31.4, eIF4H FP inh 7.2 and DNA FID counter 0.0.
For CC(C)NC(=O)C1(C)CCN1C(=O)c1cccn1C (centres undefined) the results were PABP1 MLLE inh -10.1.
COc1ccc(OCC(O)CNC2CCCC2)cc1 (centres undefined) was read as PABP FP inh -2.8, PABP1 MLLE inh 2.0, HCV NS3 hel inh 6.3, eIF4H FP inh 4.1 and DNA FID counter -0.6.
Cc1ccc(S(=O)(=O)C(C#N)c2nc3ccccc3nc2N2CCN(C)CC2)cc1 (centres undefined) was read as PABP FP inh 8.3, HCV core dimer -7.2, PABP1 MLLE inh 12.0, HCV NS3 hel inh -1.9, eIF4H FP inh inconclusive and DNA FID counter -10.3.
For Cc1ccc2nc3c(cc(C#N)c(=O)n3-c3nccs3)c(=O)n2c1 the results were PABP FP inh 104.2*, HCV core dimer 5.8, PABP1 MLLE inh 2.5, HCV NS3 hel inh 1.6, eIF4H FP inh 98.5* and DNA FID counter -2.9.
